Experimental data published in BindingDB's records for doi:10.1016/j.ejmech.2011.10.026 (National Cheng Kung University, 2012).

Biological target: T1, Nitric oxide synthase, inducible (Mus musculus, UniProt P29477)
T1 sequence (P29477 whole entry): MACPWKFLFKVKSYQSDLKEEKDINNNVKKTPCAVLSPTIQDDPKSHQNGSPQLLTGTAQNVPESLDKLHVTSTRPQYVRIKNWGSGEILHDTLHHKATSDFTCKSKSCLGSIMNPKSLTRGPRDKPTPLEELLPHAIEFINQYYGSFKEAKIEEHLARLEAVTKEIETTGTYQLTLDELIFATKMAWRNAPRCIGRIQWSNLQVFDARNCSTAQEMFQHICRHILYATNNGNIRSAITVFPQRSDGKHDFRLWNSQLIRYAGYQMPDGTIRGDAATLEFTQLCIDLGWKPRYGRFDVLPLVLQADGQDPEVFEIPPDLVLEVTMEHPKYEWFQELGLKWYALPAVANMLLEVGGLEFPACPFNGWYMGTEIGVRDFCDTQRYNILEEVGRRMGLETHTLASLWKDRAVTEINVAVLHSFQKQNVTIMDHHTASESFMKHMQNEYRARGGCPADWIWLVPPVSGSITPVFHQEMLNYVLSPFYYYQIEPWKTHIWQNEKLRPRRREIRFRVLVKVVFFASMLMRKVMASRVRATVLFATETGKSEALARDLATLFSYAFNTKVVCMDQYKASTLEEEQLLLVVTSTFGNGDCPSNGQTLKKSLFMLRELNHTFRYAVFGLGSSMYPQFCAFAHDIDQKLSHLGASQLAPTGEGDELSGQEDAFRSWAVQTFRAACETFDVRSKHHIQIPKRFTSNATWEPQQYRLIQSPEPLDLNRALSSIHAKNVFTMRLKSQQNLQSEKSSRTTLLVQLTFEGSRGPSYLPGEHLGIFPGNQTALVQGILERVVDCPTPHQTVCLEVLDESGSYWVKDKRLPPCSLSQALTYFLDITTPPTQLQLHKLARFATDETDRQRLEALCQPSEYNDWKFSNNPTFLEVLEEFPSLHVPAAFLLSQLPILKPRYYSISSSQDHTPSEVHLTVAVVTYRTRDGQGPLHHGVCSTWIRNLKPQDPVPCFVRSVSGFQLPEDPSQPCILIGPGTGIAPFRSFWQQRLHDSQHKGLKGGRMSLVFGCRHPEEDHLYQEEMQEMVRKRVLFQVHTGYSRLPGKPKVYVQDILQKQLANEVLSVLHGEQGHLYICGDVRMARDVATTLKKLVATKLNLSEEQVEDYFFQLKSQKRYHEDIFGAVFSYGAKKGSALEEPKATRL
Test: Inhibition of iNOS-mediated nitric oxide production in LPS-stimulated mouse BV2 cells measured after 24 hrs of post-stimulation by Griess reaction method
Procedure, shortened: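 Murine BV2 microglia in DMEM with 5% FBS were given compound at 1–50 µM and stimulated with LPS 0.5 µg/mL. Nitrite accumulated in the medium was measured by Griess reagent 24 h after stimulation. IC50 given as mean ± SEM of three experiments on different days using cells from different passages.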

| Compound | IC50 [µM] |
| --- | --- |
| COc1ccc(/C=C/C(=O)c2cc(C(=O)/C=C/c3ccc(OC)cc3)c(O)cc2O)cc1 | 25.7 |
| COc1cccc(/C=C/C(=O)c2cc(C(=O)/C=C/c3cccc(OC)c3)c(O)cc2O)c1 | 8.09 |
| COc1ccc(/C=C/C(=O)c2cc(C(=O)/C=C/c3ccc(OC)c(OC)c3OC)c(O)cc2O)c(OC)c1OC | 7.04 |
| COc1ccc(OC)c(/C=C/C(=O)c2cc(C(=O)/C=C/c3cc(OC)ccc3OC)c(O)cc2O)c1 | 23.3 |
| Cc1ccc(/C=C/C(=O)c2cc(C(=O)/C=C/c3ccc(C)o3)c(O)cc2O)o1 | 36.3 |
| Cc1ccsc1/C=C/C(=O)c1cc(C(=O)/C=C/c2sccc2C)c(O)cc1O | 43.3 |
| O=C(/C=C/c1ccccn1)c1cc(C(=O)/C=C/c2ccccn2)c(O)cc1O | 8.65 |
| CC(=O)c1cc(C(=O)C=Cc2ccc3c(c2)OCO3)c(O)cc1O | 17.7 |

Now those with a lower IC50, led by results:

| IC50 [µM] | Compound |
| --- | --- |
| 5.44 | O=C(/C=C/c1ccccc1)c1cc(C(=O)/C=C/c2ccccc2)c(O)cc1O |
| 4 | O=C(/C=C/c1ccco1)c1cc(C(=O)/C=C/c2ccco2)c(O)cc1O |
| 1.82 | COc1cccc(/C=C/C(=O)c2cc(C(=O)/C=C/c3cccc(OC)c3OC)c(O)cc2O)c1OC |
| 0.95 | COc1ccc(/C=C/C(=O)c2cc(C(=O)/C=C/c3ccc(OC)c(OC)c3)c(O)cc2O)cc1OC |
